Measured values: ChEMBL document CHEMBL4020823, “Highly Selective, Potent, and Oral mTOR Inhibitor for Treatment of Cancer as Autophagy Inducer” (J Med Chem, 2018)
Active and inactive are the calls of the source. No cut-off for these calls is given here.

Experiments:
[1] = molecular target: PI3K p110 beta/p85 alpha (Mus musculus) (UniProt P26450+Q8BTI9); assay: Inhibition of full length recombinant mouse PI3K p110beta/p85alpha at 1 uM relative to control; type: protein-complex assay
Summary of the method: (§1)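 Eurofins KinaseProfiler panel with compound at a single 1 μM concentration. ATP at the Km of each kinase. Result is % inhibition, mean of two independent experiments.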

T47D [2] = assay: Growth inhibition of human T47D cells after 72 hrs by CCK8 assay; type: functional, cell-based
Summary of the method: (§2)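 Cells were seeded at 2000–3000 per well and grown 24 h in serum-containing medium. They were then exposed to serially diluted compound for 72 h at 37 °C, 5% CO2. CCK8 reagent was added for 1–4 h and absorbance read at 450 nm. Inhibition = (AC − AS)/(AC − Ab) × 100%. IC50 is the average of at least three independent determinations.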

[3] = AUC (0 to infinity) in Sprague-Dawley rat at 20 mg/kg, iv administered as single dose by HPLC analysis; type: ADME, organism-based; parameters: dose 20 mg/kg, time infinity, route intravenous; settings: in vivo
Summary of the method: (§3)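 Rats fasted overnight, then given one 20 mg/kg dose either iv or po. Blood was collected and centrifuged at once to obtain plasma. Plasma drug levels were measured by HPLC, and PK parameters were derived from the concentration-time data.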

MDA-MB-231 [4] = assay: Induction of autophagy in human MDA-MB-231 cells assessed as increase in LC3-2 level at 0.25 to 0.5 uM after 48 hrs by Western blot analysis; type: functional, cell-based
Summary of the method: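 Cells treated with test agents at several concentrations for 2 days (48 h). LC3B-II detected by Western blot on lysates, with β-actin as internal control. Membranes blocked in 5% skim milk, primary antibodies at 4 °C overnight, peroxidase-conjugated anti-mouse or anti-rabbit IgG secondary, ECL detection.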

T47D [5] = assay: Cell cycle arrest in human T47D cells assessed as decrease in S-phase at 0.25 to 0.5 uM after 24 hrs by propidium iodide-staining based flow cytometric analysis; type: functional
Summary of the method: (§4)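 Cells were seeded at 5 × 10^5 cells/mL. At 24 h after plating they were treated with increasing concentrations for 24 h, washed in PBS, and fixed in ice-cold 70% ethanol for at least 24 h. They were stained with propidium iodide plus RNase A for 30 min at 37 °C and analysed by flow cytometry for phase distribution.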

Homo sapiens [6] = species on record: Homo sapiens; assay: Inhibition of mTORC1 in human T47D cells assessed as reduction in S6 phosphorylation at Ser 240/244 residues at 0.25 to 0.5 uM by Western blot analysis; type: cell-based
Summary of the method: (§5)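 Cells treated with the indicated concentrations, then whole-cell lysates immunoblotted. mTORC1 activity read as S6 and 4E-BP1 phosphorylation; mTORC2 activity read as AKT Ser473 phosphorylation. Blocking in 5% skim milk, primary antibodies at 4 °C overnight, peroxidase-conjugated secondary, ECL detection.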

MDA-MB-231 [7] = assay: Growth inhibition of human MDA-MB-231 cells after 72 hrs by CCK8 assay; type: functional, cell-based; settings: MDA-MB-231, 72 h; summary of the method: as §2
Homo sapiens [8] = species on record: Homo sapiens; assay: Inhibition of mTORC1 in human MDA-MB-231 cells assessed as reduction in 4E-BP1 phosphorylation at Thr37/46 residues at 0.25 to 0.5 uM by Western blot analysis; type: cell-based; summary of the method: as §5
HeLa = assay: Inhibition of mTORC1 in human HeLa cells assessed as reduction in 4E-BP1 phosphorylation at Thr37/46 residues at 0.5 to 1 uM by Western blot analysis; type: cell-based; summary of the method: as §5
MCF7 [9] = assay: Cell cycle arrest in human MCF7 cells assessed as decrease in S-phase at 0.25 to 0.5 uM after 24 hrs by propidium iodide-staining based flow cytometric analysis; type: functional; summary of the method: as §4
[10] = molecular target: Serine-protein kinase ATM (Homo sapiens, UniProt Q13315); assay: Inhibition of full length recombinant human ATM
Homo sapiens [11] = species on record: Homo sapiens; assay: Inhibition of mTORC2 in human T47D cells assessed as reduction in AKT phosphorylation at Ser473 residues at 0.25 to 0.5 uM by Western blot analysis; type: cell-based
Summary of the method: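 Cells exposed to a range of compound concentrations; whole-cell lysates immunoblotted for phospho-AKT (Ser473) as the mTORC2 readout, alongside S6 and 4E-BP1 phosphorylation for mTORC1. Membranes blocked in 5% skim milk, primary antibodies overnight at 4 °C, peroxidase-conjugated anti-mouse or anti-rabbit IgG secondary, ECL detection. Rapamycin as comparator.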

Homo sapiens [12] = species on record: Homo sapiens; assay: Inhibition of full length recombinant human PI3K p110alpha/p65alpha at 1 uM relative to control; summary of the method: as §1
Rattus norvegicus = assay: Apparent volume of distribution at steady state in Sprague-Dawley rat at 20 mg/kg, po administered as single dose by HPLC analysis; type: ADME, organism-based; settings: in vivo; summary of the method: as §3
Homo sapiens [13] = species on record: Homo sapiens; assay: Inhibition of mTORC1 in human MCF7 cells assessed as reduction in 4E-BP1 phosphorylation at Thr37/46 residues at 0.25 to 0.5 uM by Western blot analysis; type: cell-based; summary of the method: as §5
[14] = Protein binding in rabbit plasma at 4 uM after 4 hrs by equilibrium dialysis method; type: ADME, cell-free, Oryctolagus cuniculus; settings: read-out: PPB (converted)
Summary of the method: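 Plasma protein binding measured in rabbit and human plasma with compound at 4 μM over a 4 h period; result given as percent bound.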

Mus musculus = assay: Down regulation of AKT phosphorylation at Ser473 residues in human T47D cells xenografted in BALB/c nude mouse administered via oral gavage after 3 weeks by hematoxylin and eosine staining based light microscopic assay; type: functional, cell-based
Summary of the method: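 Tumours from the oral 3-week T-47D xenograft study were formalin-fixed, paraffin-embedded and cut into 5 μm sections. Sections were deparaffinized, rehydrated and incubated overnight at 4 °C with phospho-specific primary antibody at 1:100. Biotin secondary was applied for 1 h at room temperature, then ABC-peroxidase/DAB with hematoxylin counterstain. Sections were viewed by light microscopy.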

T47D [15] = assay: Antitumor activity against human T47D cells xenografted in BALB/c nude mouse assessed as decrease in tumor growth administered via oral gavage after 3 weeks; type: functional, cell-based
[16] = molecular target: Serine/threonine-protein kinase mTOR (Homo sapiens, UniProt P42345); assay: Inhibition of N-terminal FLAG-tagged recombinant human mTOR (1362 to end residues)
[17] = molecular target: PI3-kinase p110-delta/p85-alpha (Homo sapiens) (UniProt P27986+O00329); assay: Inhibition of full length recombinant human PI3K p110delta/p85alpha at 1 uM relative to control; type: protein-complex assay; summary of the method: as §1
SiHa = assay: Cell cycle arrest in human SiHa cells assessed as decrease in S-phase at 0.25 to 0.5 uM after 24 hrs by propidium iodide-staining based flow cytometric analysis; type: functional; summary of the method: as §4
[18] = system: PI3-kinase p110-alpha/p85-alpha (Homo sapiens), P27986+P42336 [E542K]; assay: Inhibition of full length recombinant human p85alpha/PI3K p110alpha E542K mutant at 1 uM relative to control; summary of the method: as §1
Homo sapiens [19] = species on record: Homo sapiens; assay: Inhibition of mTORC1 in human T47D cells assessed as reduction in 4E-BP1 phosphorylation at Thr37/46 residues at 0.25 to 0.5 uM by Western blot analysis; type: cell-based; summary of the method: as §5
MCF7 [20] = assay: Growth inhibition of human MCF7 cells after 72 hrs by CCK8 assay; type: functional, cell-based; settings: MCF7, 72 h; summary of the method: as §2
T47D [21] = assay: Antitumor activity against human T47D cells xenografted in BALB/c nude mouse assessed as decrease in tumor growth at 60 mg/kg, po administered via gavage after 3 weeks relative to control; type: functional; settings: 504 h, read-out: TGI

Chain of Serine-protein kinase ATM (Q13315 whole entry): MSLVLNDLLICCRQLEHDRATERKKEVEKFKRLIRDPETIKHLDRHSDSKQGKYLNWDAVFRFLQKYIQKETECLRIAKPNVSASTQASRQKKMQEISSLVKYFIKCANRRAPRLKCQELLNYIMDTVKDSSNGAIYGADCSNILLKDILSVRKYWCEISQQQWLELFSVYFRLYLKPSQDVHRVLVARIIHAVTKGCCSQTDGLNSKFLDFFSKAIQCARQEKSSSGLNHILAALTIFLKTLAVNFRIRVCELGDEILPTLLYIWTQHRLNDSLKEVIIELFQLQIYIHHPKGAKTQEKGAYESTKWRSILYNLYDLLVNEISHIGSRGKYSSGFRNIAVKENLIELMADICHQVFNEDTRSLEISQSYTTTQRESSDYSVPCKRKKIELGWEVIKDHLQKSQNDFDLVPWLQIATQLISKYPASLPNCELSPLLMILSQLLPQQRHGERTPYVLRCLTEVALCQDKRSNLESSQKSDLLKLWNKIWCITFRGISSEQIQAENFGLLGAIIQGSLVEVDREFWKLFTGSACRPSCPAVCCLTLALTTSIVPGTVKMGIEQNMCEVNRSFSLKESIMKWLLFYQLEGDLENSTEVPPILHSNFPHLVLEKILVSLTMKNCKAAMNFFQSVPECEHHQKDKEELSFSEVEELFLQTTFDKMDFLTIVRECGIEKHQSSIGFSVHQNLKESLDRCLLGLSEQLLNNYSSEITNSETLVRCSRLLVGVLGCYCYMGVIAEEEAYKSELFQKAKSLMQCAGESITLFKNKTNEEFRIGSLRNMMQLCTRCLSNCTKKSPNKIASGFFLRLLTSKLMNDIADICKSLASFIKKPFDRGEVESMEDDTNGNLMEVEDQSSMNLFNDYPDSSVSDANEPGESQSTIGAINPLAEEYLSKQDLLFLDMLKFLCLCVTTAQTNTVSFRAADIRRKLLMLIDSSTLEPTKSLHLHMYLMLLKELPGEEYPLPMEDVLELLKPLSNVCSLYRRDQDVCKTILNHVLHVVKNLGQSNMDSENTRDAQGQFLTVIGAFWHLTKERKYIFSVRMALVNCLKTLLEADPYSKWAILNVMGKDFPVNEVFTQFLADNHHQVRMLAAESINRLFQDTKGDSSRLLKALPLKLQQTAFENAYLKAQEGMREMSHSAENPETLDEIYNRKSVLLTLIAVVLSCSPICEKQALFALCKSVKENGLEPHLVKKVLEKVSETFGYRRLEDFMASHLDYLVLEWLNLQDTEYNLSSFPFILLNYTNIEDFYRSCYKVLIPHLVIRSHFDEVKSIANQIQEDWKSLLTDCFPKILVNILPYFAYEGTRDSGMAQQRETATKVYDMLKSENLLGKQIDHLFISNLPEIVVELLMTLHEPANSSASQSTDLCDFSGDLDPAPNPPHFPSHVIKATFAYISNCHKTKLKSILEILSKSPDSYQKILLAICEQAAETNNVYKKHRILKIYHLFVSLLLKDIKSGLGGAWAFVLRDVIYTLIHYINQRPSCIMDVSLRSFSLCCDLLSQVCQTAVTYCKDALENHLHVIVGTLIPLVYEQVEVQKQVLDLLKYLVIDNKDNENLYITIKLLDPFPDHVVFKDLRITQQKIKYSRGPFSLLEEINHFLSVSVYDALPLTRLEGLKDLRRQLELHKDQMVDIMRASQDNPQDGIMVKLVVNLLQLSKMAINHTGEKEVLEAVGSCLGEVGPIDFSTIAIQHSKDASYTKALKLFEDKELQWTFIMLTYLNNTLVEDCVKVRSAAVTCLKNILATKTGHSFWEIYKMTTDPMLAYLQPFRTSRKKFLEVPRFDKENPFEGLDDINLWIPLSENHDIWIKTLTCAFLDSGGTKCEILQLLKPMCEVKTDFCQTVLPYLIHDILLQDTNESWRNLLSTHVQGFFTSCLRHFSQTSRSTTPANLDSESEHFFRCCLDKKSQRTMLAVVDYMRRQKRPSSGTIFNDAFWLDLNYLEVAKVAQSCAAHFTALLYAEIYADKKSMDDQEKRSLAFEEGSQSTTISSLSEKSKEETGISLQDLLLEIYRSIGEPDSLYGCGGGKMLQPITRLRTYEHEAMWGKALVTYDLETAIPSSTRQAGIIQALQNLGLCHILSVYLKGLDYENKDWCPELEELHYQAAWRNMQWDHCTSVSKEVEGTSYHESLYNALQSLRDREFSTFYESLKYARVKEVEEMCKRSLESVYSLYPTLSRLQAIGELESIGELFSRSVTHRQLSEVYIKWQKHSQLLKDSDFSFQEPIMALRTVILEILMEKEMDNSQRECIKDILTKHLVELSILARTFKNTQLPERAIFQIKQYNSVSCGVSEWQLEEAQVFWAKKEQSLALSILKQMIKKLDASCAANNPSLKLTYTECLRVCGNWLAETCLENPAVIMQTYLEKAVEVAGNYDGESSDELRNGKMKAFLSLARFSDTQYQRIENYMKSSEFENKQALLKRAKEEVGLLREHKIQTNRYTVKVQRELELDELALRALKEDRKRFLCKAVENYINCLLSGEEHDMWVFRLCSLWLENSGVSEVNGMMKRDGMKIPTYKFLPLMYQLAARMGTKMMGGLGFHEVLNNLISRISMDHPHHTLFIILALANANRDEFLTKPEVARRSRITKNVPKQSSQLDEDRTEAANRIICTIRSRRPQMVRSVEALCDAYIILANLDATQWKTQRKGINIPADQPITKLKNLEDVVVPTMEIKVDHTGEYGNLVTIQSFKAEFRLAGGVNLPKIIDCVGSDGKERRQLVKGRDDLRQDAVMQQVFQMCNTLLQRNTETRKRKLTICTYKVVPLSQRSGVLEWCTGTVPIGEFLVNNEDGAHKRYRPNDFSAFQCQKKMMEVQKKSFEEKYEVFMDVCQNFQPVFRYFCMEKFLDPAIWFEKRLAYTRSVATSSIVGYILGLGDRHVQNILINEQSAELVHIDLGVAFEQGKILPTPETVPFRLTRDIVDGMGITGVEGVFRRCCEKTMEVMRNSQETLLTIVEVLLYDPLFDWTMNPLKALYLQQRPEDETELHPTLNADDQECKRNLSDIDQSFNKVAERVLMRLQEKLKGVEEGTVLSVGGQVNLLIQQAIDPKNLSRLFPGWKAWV

SMILES: N#CCN1CCC(n2c(=O)cnc3cnc4ccc(-c5ccc(N)nc5)cc4c32)CC1
- inhibition [1]: 5%
- IC50 (T47D [2]): 0.205 µM
- AUC(0-inf) [3]: 6.56 µg·h/mL
- Activity (MDA-MB-231 [4]): Active
- Activity (T47D [5]): Active
- inhibition (Homo sapiens [6]): Active
- IC50 (MDA-MB-231 [7]): 0.1 µM
- inhibition (Homo sapiens [8]): Active
- inhibition (HeLa): Active
- Activity (MCF7 [9]): Active
- IC50 [10]: 0.062 µM
- inhibition (Homo sapiens [11]): Active
- inhibition (Homo sapiens [12]): 5%
- Vdss(app) (Rattus norvegicus): 21.79 L/kg
- inhibition (Homo sapiens [13]): Active
- fraction unbound at 4 h, 4 µM [14]: 0.399
- Activity (Mus musculus): Dose-dependent effect
- TGI (T47D [15]): Dose-dependent effect
- IC50 [16]: 0.007 µM
- inhibition [17]: 9%
- Activity (SiHa): Active
- inhibition [18]: 11%
- inhibition (Homo sapiens [19]): Active
- IC50 (MCF7 [20]): 0.103 µM
- inhibition in vivo at 60 mg/kg (T47D [21]): 83.7%
